The source made the active and inactive calls. No cut-off for these calls is given here.
Columns and labels:
Rattus norvegicus [1] = assay: Anticonvulsant activity in rat assessed as protection against maximal electric shock-induced seizures at 30 mg/kg, ip measured after 0.5 hrs; assay type: functional, organism-based
Summary of the method: (§1)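 Rats dosed ip or orally as 0.5% methylcellulose suspension; maximal electroshock at listed time. Protection = abolition of hindlimb tonic extension; 4 rats per group, scored protected/tested.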

Rattus norvegicus [2] = assay: Anticonvulsant activity in rat assessed as protection against maximal electric shock-induced seizures at 30 mg/kg, po measured after 0.5 hrs; assay type: functional, organism-based; summary of the method: as §1
Mus musculus [3] = assay: Anticonvulsant activity in mouse assessed as protection against 6 Hz psychomotor seizure at 20 mg/kg, ip after 2 hrs; assay type: functional, organism-based
Summary of the method: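 Suspension in 0.5% methylcellulose given ip to mice; corneal stimulation with 0.2 ms monopolar rectangular pulses at 6 Hz for 3 s from a constant current device, mice restrained then released to observation cage. Protected if normal exploratory behaviour resumed within 10 s of stimulation. Scored as protected/tested, 4 mice per group.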

Mus musculus [4] = assay: Analgesic activity in mouse assessed as reduction in AUC of formalin-induced licking time during inflammatory phase at 13 mg/kg, ip relative to control; assay type: functional
Summary of the method: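 Formalin injected into a mouse hindlimb; total licking time taken as pain intensity. Compound given ip at 13 mg/kg as a suspension in 0.5% methylcellulose; vehicle-only animals served as controls.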

[5] = Retention time of the compound in mouse liver microsomes at 20 uM preincubated for 15 mins followed by addition of NADPH-regenerating system measured after 5 to 90 mins by […] analysis; assay type: ADME
Summary of the method: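 Mouse liver microsomes (0.4 mg/mL) with test compound (20 µM) in 100 mM potassium phosphate, pH 7.4, were preincubated 15 min at 37 °C. An NADPH-regenerating system was then added and incubation ran 5–90 min at 37 °C. Levallorphan (20 µM) served as internal standard, and reactions were quenched with perchloric acid. The supernatant was analysed by UPLC/MS. Duplicate incubations.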

[6] = Ratio of drug level in brain to plasma in CD1 mouse at 12.92 mg/kg, ig administered as single dose measured after 60 mins by LC/ESI-MS/MS analysis; assay type: ADME, organism-based; conditions: brain and plasma, po, read-out: BPR
[7] = Neurotoxicity in ip dosed mouse after […] by rotarod test; assay type: toxicity, organism-based; conditions: in vivo
[8] = Cmax in CD1 mouse brain at 12.92 mg/kg, ig measured up to 240 mins by LC/ESI-MS/MS analysis; assay type: ADME, organism-based; parameters: dose 12.92 mg/kg, route […]; conditions: po
Vibrio harveyi [9] = assay: Mutagenicity in Vibrio harveyi BB7XM assessed as number of colonies after 48 hrs (reference value: 14 no_unit); assay type: ADME, organism-based; conditions: in vivo
Summary of the method: (§2)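 Vibrio harveyi mutagenicity test: test compound was added to exponentially growing cultures (A600 = 0.1, 30 °C) and grown to OD600 0.3–0.4. Then 5 × 10^6 cells were plated on BOSS agar with neomycin (final 100 µg/mL) and incubated 48 h at 30 °C. Neomycin-resistant colonies were counted. Triplicate; controls were water, DMSO and NQNO 40 ng/mL.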

Vibrio harveyi [10] = assay: Antimutagenic activity against Vibrio harveyi BB7X assessed as inhibition of NQNO-induced mutagenicity after 48 hrs; assay type: functional
Summary of the method: (§3)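 V. harveyi cultures grown exponentially to A600 0.1 at 30 °C, exposed to test compound for 15 min, then to NQNO, and grown on to A600 0.3–0.4. 5 × 10⁶ cells plated on BOSS agar with neomycin (100, final). Neomycin-resistant colonies counted after 48 h at 30 °C. Result given as % inhibition of NQNO mutagenicity; three independent repeats.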

Mus musculus [11] = assay: Volume of distribution in steady state in CD1 mouse plasma at 1 mg/kg, iv measured up to 240 mins by LC/ESI-MS/MS analysis; assay type: ADME, organism-based; conditions: in vivo, 4 h
Vibrio harveyi [12] = assay: Antimutagenic activity against Vibrio harveyi BB7 assessed as inhibition of NQNO-induced mutagenicity after 48 hrs; assay type: functional; summary of the method: as §3
[13] = Ratio of drug level in brain to plasma in CD1 mouse at 1 mg/kg, iv administered as single dose measured after 60 mins by LC/ESI-MS/MS analysis; assay type: ADME, organism-based; conditions: brain and plasma, read-out: BPR
Vibrio harveyi [14] = assay: Mutagenicity in Vibrio harveyi BB7 assessed as number of colonies after 48 hrs (reference value: 13 to 14 no_unit); assay type: ADME, organism-based; conditions: in vivo; summary of the method: as §2
[15] = Ratio of drug level in brain to plasma in CD1 mouse at 1 mg/kg, iv administered as single dose measured after 120 mins by LC/ESI-MS/MS analysis; assay type: ADME, organism-based; conditions: brain and plasma, read-out: BPR
Vibrio harveyi [16] = assay: Mutagenicity in Vibrio harveyi BB7M assessed as number of colonies after 48 hrs (reference value: 13 to 14 no_unit); assay type: ADME, organism-based; conditions: in vivo; summary of the method: as §2
[17] = Ratio of drug level in brain to plasma in CD1 mouse at 1 mg/kg, iv administered as single dose measured after 15 mins by LC/ESI-MS/MS analysis; assay type: ADME, organism-based; conditions: brain and plasma, read-out: BPR
Mus musculus [18] = assay: Initial plasma concentration in CD1 mouse at 1 mg/kg, iv measured up to 240 mins by LC/ESI-MS/MS; assay type: ADME, organism-based; conditions: in vivo, 4 h
Mus musculus [19] = assay: AUMC (0 to infinity) in CD1 mouse plasma at 12.92 mg/kg, ip measured up to 240 mins by LC/ESI-MS/MS analysis; assay type: ADME, organism-based; conditions: in vivo, 4 h
[20] = Ratio of drug level in brain to plasma in CD1 mouse at 12.92 mg/kg, ig administered as single dose measured after 15 mins by LC/ESI-MS/MS analysis; assay type: ADME, organism-based; conditions: brain and plasma, po, read-out: BPR
Mus musculus [21] = assay: Cmax in CD1 mouse plasma at 12.92 mg/kg, ip measured up to 240 mins by LC/ESI-MS/MS analysis; assay type: ADME, organism-based; parameters: dose 12.92 mg/kg, route intraperitoneal; conditions: in vivo, 4 h
[22] = MRT in CD1 mouse plasma at 1 mg/kg, iv measured up to 240 mins by LC/ESI-MS/MS analysis; assay type: ADME, organism-based
[23] = Ratio of drug level in brain to plasma in CD1 mouse at 12.92 mg/kg, ip administered as single dose measured after 60 mins by LC/ESI-MS/MS analysis; assay type: ADME, organism-based; conditions: brain and plasma, read-out: BPR
[24] = Ratio of drug level in brain to plasma in CD1 mouse at 12.92 mg/kg, ip administered as single dose measured after 30 mins by LC/ESI-MS/MS analysis; assay type: ADME, organism-based; conditions: brain and plasma, read-out: BPR
[25] = MRT in CD1 mouse brain at 1 mg/kg, iv measured up to 240 mins by LC/ESI-MS/MS analysis; assay type: ADME, organism-based
Vibrio harveyi [26] = assay: Antimutagenic activity against Vibrio harveyi BB7M assessed as inhibition of NQNO-induced mutagenicity after 48 hrs; assay type: functional; summary of the method: as §3
[27] = target: Neuropeptide Y receptor type 2 (Homo sapiens) (UniProt P49146); assay: Displacement of [125I]peptide YY from neuropeptide Y2 receptor in human KAN-TS cells at 10^-5 M; assay type: cell-based
Summary of the method: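 Radioligand binding screen run at a single test concentration of 10^-5 M. Each target used its stated receptor source (human recombinant CHO or HEK-293 cells, endogenous cell lines, or rat tissue membranes) with the listed radioligand.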

Rattus norvegicus [28] = assay: Anticonvulsant activity in pilocarpine-induced status epilepticus Sprague-Dawley rat model at 100 mg/kg, ip after 1 hr during post stage 3 seizure; assay type: functional, organism-based
Summary of the method: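 Rats given pilocarpine 50 mg/kg ip and observed to first convulsive seizure (Racine stage 3–5, time zero); test drug then given ip in 0.5% methylcellulose. Efficacy = halting further stage 3–5 convulsive seizures; scored protected/tested, time after first stage 3 seizure.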

Chain of Neuropeptide Y receptor type 2 (Homo sapiens) (P49146 whole entry): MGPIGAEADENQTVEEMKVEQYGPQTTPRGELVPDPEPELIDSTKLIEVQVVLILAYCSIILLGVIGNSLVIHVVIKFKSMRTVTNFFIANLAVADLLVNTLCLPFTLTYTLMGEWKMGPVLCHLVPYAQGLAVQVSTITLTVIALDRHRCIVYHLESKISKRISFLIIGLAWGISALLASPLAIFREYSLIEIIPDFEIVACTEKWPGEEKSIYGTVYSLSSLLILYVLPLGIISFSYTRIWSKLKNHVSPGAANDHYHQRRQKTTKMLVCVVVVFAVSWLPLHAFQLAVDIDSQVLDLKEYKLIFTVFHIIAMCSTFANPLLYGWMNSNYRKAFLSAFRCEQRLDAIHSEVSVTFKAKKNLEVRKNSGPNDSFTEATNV

Cc1cccc(C)c1OCCOCCN[C@@H](C)CO
Activity (Rattus norvegicus [1]): Active | Activity (Rattus norvegicus [2]): inactive | Activity (Mus musculus [3]): inactive

Cc1cccc(C)c1OCCOCCN[C@H](C)CO.Cl
inhibition in vivo at 13 mg/kg (Mus musculus [4]): 81.1% | Retention_time [5]: 3.81 min | Kp at 1 h [6]: 5.95 | TD50 at […] [7]: 33.3 mg/kg | Cmax [8]: 1640 ng/mL | Activity (Vibrio harveyi [9]): 18 | inhibition (INH) (Vibrio harveyi [10]): 7% | Vdss (Mus musculus [11]): 0.8997 L/kg | inhibition (INH) (Vibrio harveyi [12]): 75% | Kp at 1 h [13]: 3.58 | Activity (Vibrio harveyi [14]): 20 | Kp at 2 h [15]: 6.66 | Activity (Vibrio harveyi [16]): 22 | Kp at […] [17]: 5.36 | C0 (Mus musculus [18]): 2200 ng/mL | AUMC (Mus musculus [19]): 1280 ng·h²/mL | Kp at […] [20]: 2.67 | Cmax (Mus musculus [21]): 1190 ng/mL | MRT [22]: 55.6 min | Kp at 1 h [23]: 1.91 | Kp at 0.5 h [24]: 4.25 | MRT [25]: 50.1 min | inhibition (INH) (Vibrio harveyi [26]): 69%

Cc1cccc(C)c1OCCOCCN[C@H](C)CO
inhibition [27]: -5.1% | Activity (Rattus norvegicus [28]): inactive

Reference: ChEMBL document CHEMBL3774372, “Design, physico-chemical properties and biological evaluation of some new N-[(phenoxy)alkyl]- and N-{2-[2-(phenoxy)ethoxy]ethyl}aminoalkanols as anticonvulsant agents” (Bioorg Med Chem, 2016)
